# Test results: ChEMBL document CHEMBL1125346, “Guanidinophenyl-substituted enol lactones as selective, mechanism-based inhibitors of trypsin-like serine proteases” (J Med Chem, 1992)
# What was measured:
# [1] = target: T1, Urokinase-type plasminogen activator (Homo sapiens, UniProt P00749); experiment: Percent activity regained after N2H4 treatment for Urokinase-type plasminogen activator (300 nM); assay type: functional
# [2] = target: Plasminogen (Homo sapiens) (UniProt P00747); experiment: Substrate binding constant against plasmin
# Outline: (§1)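 Competitive substrate assay: lactone (DMSO, final 10% v/v) and chromogenic substrate combined in buffer, enzyme added, absorbance followed to steady state. Turnover-corrected semilog plot gives kobs; I0 vs I0/kobs replot (eq 6) with separately determined Km yields Ki and ka. Where no burst was seen, Ki was estimated from Km(app) replots using 15-s initial velocities. Buffers and substrates as in incubation assay.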
# [3] = target: Chymotrypsinogen A (Bos taurus) (UniProt P00766); experiment: Second order rate constant against Chymotrypsinogen; outline: as §1
# [4] = Ratio of initial inhibitor concentration to initial t-PA concentration
# Outline: (§2)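 Ratio I0/E0 of lactone to enzyme in the 2-h incubation assay; lactone added from DMSO stock to buffered enzyme (final 10% DMSO).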
# [5] = target: T2, Serine protease 1 (Bos taurus) (UniProt P00760); experiment: Maximum percent inhibition by the compound was determined against trypsin (14.6 nM)
# T2 sequence (whole entry): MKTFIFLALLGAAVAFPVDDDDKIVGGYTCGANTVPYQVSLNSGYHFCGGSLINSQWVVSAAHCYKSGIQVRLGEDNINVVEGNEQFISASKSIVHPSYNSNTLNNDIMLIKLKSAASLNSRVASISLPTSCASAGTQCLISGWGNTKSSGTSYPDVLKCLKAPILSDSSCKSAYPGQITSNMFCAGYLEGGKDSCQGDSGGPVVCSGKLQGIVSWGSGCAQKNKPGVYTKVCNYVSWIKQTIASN
# Outline: (§3)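 Enzyme incubated with excess lactone added from DMSO stock (final 10% DMSO); aliquots over 2 h diluted into substrate: chymotrypsin Suc-AAPF-pNA 315 µM, pH 7.2, 410 nm; t-PA Spectrozyme t-PA 0.2 mM, Tris-imidazole pH 8.4, 405 nm; HNE MeO-Suc-AAPV-pNA 150 µM, pH 7.4, 410 nm; plasmin Ts-GPK-pNA 157.4 µM, pH 7.8, 404 nm; thrombin Ts-GPR-pNA 75 µM, pH 8.0, 408 nm; trypsin Z-VGR-pNA 155 µM, pH 7.2, 404 nm. Activity given relative to a no-lactone control. Some runs used a 10-min substrate-free delay after dilution. ∞ means no recovery over 2 h.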
# [6] = Ratio of initial inhibitor concentration to initial trypsin concentration; outline: as §2
# [7] = target: Prothrombin (Homo sapiens) (UniProt P00734); experiment: Time for which maximum percent inhibition persists was determined against thrombin (1.93 nM); * =no enzyme activity was recovered over 2 h; assay type: functional; outline: as §3
# [8] = target: Plasminogen (Homo sapiens) (UniProt P00747); experiment: Maximum percent inhibition by the compound was determined against plasmin(625 nM); outline: as §3
# [9] = target: Prothrombin (Homo sapiens) (UniProt P00734); experiment: Acylation rate constant against thrombin; outline: as §1
# [10] = target: T1, Urokinase-type plasminogen activator; experiment: Acylation rate constant against urokinase
# [11] = target: T3, Neutrophil elastase (Homo sapiens) (UniProt P08246); experiment: Time for which maximum percent inhibition by the compound was determined against human neutrophil elastase HNE(66 nM); assay type: functional; outline: as §3
# T3 sequence (whole entry): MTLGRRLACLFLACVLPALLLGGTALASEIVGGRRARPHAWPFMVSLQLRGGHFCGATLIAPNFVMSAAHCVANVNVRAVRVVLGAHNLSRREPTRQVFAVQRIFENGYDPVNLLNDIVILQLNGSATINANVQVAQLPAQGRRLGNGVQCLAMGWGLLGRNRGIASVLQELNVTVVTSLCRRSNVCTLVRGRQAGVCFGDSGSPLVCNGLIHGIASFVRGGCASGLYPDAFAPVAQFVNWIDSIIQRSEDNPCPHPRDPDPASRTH
# [12] = target: Tissue-type plasminogen activator (Homo sapiens) (UniProt P00750); experiment: Maximum percent inhibition by the compound was determined against Tissue plasminogen activator (19.4 nM); outline: as §3
# [13] = target: Chymotrypsinogen A (Bos taurus) (UniProt P00766); experiment: Percent activity regained after N2H4 treatment for alpha-chymotrypsin (17 nM); assay type: functional
# [14] = target: Chymotrypsinogen A (Bos taurus) (UniProt P00766); experiment: Substrate binding constant against Chymotrypsinogen; outline: as §1
# [15] = Ratio of initial inhibitor concentration to initial thrombin concentration; outline: as §2
# [16] = Ratio of initial inhibitor concentration to initial Chymotrypsinogen concentration; outline: as §2
# [17] = target: Prothrombin (Homo sapiens) (UniProt P00734); experiment: Time to reach maximum percent inhibition by the compound was determined against thrombin (1.93 nM); assay type: functional
# Outline: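 Thrombin was incubated with excess lactone (DMSO, 10% final). Aliquots over 2 h were diluted into Ts-Gly-Pro-Arg-pNA (75 μM) in 0.05 M phosphate, 0.01 M EDTA, 10 g/L PEG 8000, 10 mg/L aprotinin, pH 8.0, and read at 408 nm against a no-lactone control. Time to maximal inhibition was recorded.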
# [18] = target: Plasminogen (Homo sapiens) (UniProt P00747); experiment: Time to reach maximum percent inhibition by the compound was determined against plasmin(625 nM); assay type: functional
# Outline: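 Plasmin plus excess lactone (10% final DMSO) was sampled over 2 h into Ts-Gly-Pro-Lys-pNA (157.4 μM) in 0.05 M phosphate, pH 7.8. The slope at 404 nm, relative to an enzyme-only control, gave residual activity. Minutes needed to reach maximal inhibition were reported.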
# [19] = target: Plasminogen (Homo sapiens) (UniProt P00747); experiment: Acylation rate constant against plasmin; outline: as §1
# [20] = Ratio of initial inhibitor concentration to initial HNE concentration; outline: as §2
# [21] = target: T3, Neutrophil elastase (Homo sapiens); experiment: Maximum percent inhibition persists was determined against human neutrophil elastase HNE 66 nM; outline: as §3
# [22] = Ratio of initial inhibitor concentration to initial urokinase concentration; outline: as §2
# [23] = target: Prothrombin (Homo sapiens) (UniProt P00734); experiment: Second order rate constant against thrombin; outline: as §1
# [24] = target: Prothrombin (Homo sapiens) (UniProt P00734); experiment: Percent activity regained after N2H4 treatment for thrombin (1.93 nM); assay type: functional
# [25] = target: Chymotrypsinogen A (Bos taurus) (UniProt P00766); experiment: Time for which maximum percent inhibition by the compound was determined against alpha-chymotrypsin (17 nM); assay type: functional; outline: as §3
# [26] = target: Tissue-type plasminogen activator (Homo sapiens) (UniProt P00750); experiment: Percent activity regained after N2H4 treatment for Tissue plasminogen activator 19.4 nM); assay type: functional
# [27] = target: Tissue-type plasminogen activator (Homo sapiens) (UniProt P00750); experiment: Time for which maximum percent inhibition persists was determined against Tissue plasminogen activator (19.4 nM); * =no enzyme activity was recovered over 2 h; assay type: functional; outline: as §3
# [28] = target: Tissue-type plasminogen activator (Homo sapiens) (UniProt P00750); experiment: Substrate binding constant against Tissue plasminogen activator; outline: as §1
# [29] = target: T2, Serine protease 1 (Bos taurus); experiment: Time for which maximum percent inhibition persists was determined against trypsin (14.6 nM); assay type: functional
# Outline: (§4)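 Trypsin was incubated with excess lactone added from DMSO stock (10% final DMSO). Aliquots taken over 2 h were diluted into Z-Val-Gly-Arg-pNA (155 μM) in 0.2 M phosphate, pH 7.2, and read at 404 nm. Activity came from the absorbance slope versus a no-lactone control. Reported are minutes to maximal inhibition and minutes it persisted; ∞ means no recovery within 2 h.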
# [30] = Ratio of initial inhibitor concentration to initial Plasmin concentration; outline: as §2
# [31] = target: T2, Serine protease 1 (Bos taurus); experiment: Time to reach maximum percent inhibition by the compound was determined against trypsin (14.6 nM); assay type: functional; outline: as §4
# [32] = target: T1, Urokinase-type plasminogen activator
# [33] = target: Chymotrypsinogen A (Bos taurus) (UniProt P00766); experiment: Maximum percent inhibition persists was determined against Chymotrypsinogen (17 nM); outline: as §3
# [34] = target: Plasminogen (Homo sapiens) (UniProt P00747); experiment: Percent activity regained after N2H4 treatment for plasmin(625 nM); assay type: functional
# [35] = target: Tissue-type plasminogen activator (Homo sapiens) (UniProt P00750); experiment: Time to reach maximum percent inhibition by the compound was determined against Tissue plasminogen activator (19.4 nM); assay type: functional
# Outline: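 Tissue plasminogen activator was exposed to excess lactone (10% final DMSO). Over 2 h, aliquots were diluted into Spectrozyme t-PA (0.2 mM) in Tris-imidazole, I 0.3, pH 8.4. Hydrolysis at 405 nm gave residual activity relative to an enzyme-only control. The time (min) to reach maximal percent inhibition was recorded.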
# [36] = target: Chymotrypsinogen A (Bos taurus) (UniProt P00766); experiment: Time for which maximum percent inhibition persists was determined against alpha-chymotrypsin (17 nM); * =no enzyme activity was recovered over 2 h; assay type: functional; outline: as §3
# [37] = target: Prothrombin (Homo sapiens) (UniProt P00734); experiment: Maximum percent inhibition by the compound was determined against thrombin (1.93 nM); outline: as §3
# [38] = target: Chymotrypsinogen A (Bos taurus) (UniProt P00766); experiment: Acylation rate constant against Chymotrypsinogen; outline: as §1
# [39] = target: T1, Urokinase-type plasminogen activator; remark: listed apart in the source
# [40] = target: T3, Neutrophil elastase (Homo sapiens); experiment: Time for which maximum percent inhibition persists was determined against human neutrophil elastase HNE(66 nM); assay type: functional; outline: as §3
# [41] = target: Prothrombin (Homo sapiens) (UniProt P00734); experiment: Substrate binding constant against thrombin; outline: as §1
# [42] = target: Plasminogen (Homo sapiens) (UniProt P00747); experiment: Time for which maximum percent inhibition persists was determined against plasmin(625 nM); * =no enzyme activity was recovered over 2 h; assay type: functional; outline: as §3
# [43] = target: Plasminogen (Homo sapiens) (UniProt P00747); experiment: Second order rate constant against plasmin; outline: as §1
# Chain of Plasminogen (Homo sapiens) (P00747 97-580 limits assumed): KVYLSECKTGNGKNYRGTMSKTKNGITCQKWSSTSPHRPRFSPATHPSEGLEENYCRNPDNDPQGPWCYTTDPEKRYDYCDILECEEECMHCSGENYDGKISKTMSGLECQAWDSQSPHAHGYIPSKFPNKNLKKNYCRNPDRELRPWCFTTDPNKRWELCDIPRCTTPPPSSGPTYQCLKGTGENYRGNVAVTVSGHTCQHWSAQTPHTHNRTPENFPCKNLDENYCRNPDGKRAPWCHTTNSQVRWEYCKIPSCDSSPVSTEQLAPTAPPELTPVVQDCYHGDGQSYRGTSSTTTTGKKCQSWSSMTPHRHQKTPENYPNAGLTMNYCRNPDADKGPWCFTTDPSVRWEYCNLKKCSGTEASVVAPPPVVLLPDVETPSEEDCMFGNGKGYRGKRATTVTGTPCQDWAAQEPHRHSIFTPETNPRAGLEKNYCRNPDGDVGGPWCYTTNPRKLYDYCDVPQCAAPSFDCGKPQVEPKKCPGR
# Chain of Plasminogen (Homo sapiens) (P00747 581-810 limits assumed): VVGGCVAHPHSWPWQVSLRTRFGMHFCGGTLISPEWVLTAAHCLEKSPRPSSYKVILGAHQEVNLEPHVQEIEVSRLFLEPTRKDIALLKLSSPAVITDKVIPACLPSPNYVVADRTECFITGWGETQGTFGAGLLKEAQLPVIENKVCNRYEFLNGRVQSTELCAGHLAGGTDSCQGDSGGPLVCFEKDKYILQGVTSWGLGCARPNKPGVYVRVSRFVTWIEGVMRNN
# Chain of Tissue-type plasminogen activator (Homo sapiens) (P00750 36-562 limits assumed): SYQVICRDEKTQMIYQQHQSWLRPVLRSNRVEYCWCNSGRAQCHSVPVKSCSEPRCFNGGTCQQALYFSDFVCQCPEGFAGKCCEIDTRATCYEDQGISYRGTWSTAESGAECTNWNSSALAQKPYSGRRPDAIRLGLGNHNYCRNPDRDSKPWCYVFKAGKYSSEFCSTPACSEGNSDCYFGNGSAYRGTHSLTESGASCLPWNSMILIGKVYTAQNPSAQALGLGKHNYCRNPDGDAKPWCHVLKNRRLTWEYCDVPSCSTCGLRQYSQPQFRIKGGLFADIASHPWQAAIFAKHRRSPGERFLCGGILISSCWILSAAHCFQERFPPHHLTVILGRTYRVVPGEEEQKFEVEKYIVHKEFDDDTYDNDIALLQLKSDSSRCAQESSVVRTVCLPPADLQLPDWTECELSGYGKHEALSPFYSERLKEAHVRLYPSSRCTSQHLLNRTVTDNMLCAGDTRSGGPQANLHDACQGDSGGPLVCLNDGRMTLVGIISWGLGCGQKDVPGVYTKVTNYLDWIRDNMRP
smiles,measurement,setting,value
N=C(N)Nc1ccc(C2CC/C(=C\I)OC2=O)cc1 (stereo not drawn),Activity,[1],0%
same,Ks,[2],0.03 µM
same,Rate,[3],3 ka/Ks
same,Ratio,[4],100 Io/Eo
same,inhibition,[5],80%
same,Ratio,[6],86 Io/Eo
same,TIME,[7],No enzyme activity
same,inhibition,[8],95%
same,Ka,[9],12.9 min⁻¹
same,Ka,[10],18.6 min⁻¹
same,TIME,[11],0.5 h
same,inhibition,[12],48%
same,Activity,[13],32%
same,Ks,[14],2.4 µM
same,Ratio,[15],518 Io/Eo
same,Ratio,[16],118 Io/Eo
same,TIME,[17],0 h
same,TIME,[18],0 h
same,Ka,[19],13.6 min⁻¹
same,Ratio,[20],36 Io/Eo
same,inhibition,[21],38%
same,Ratio,[22],50 Io/Eo
same,Rate,[23],14 ka/Ks
same,Activity,[24],85%
same,TIME,[25],0.25 h
same,Activity,[26],0%
same,TIME,[27],No enzyme activity
same,Ks,[28],0.67 µM
same,TIME,[29],0 h
same,Ratio,[30],16 Io/Eo
same,TIME,[31],0 h
same,Ks,[32],0.16 µM
same,inhibition,[33],78%
same,Activity,[34],14%
same,TIME,[35],0.25 h
same,TIME,[36],No enzyme activity
same,inhibition,[37],93%
same,Ka,[38],7.22 min⁻¹
same,Rate,[39],117 ka/Ks
same,TIME,[40],1.5 h
same,Ks,[41],0.93 µM
same,TIME,[42],No enzyme activity
same,Rate,[43],453 ka/Ks
